Source: ChEMBL document CHEMBL2146441, “2,6-Disubstituted imidazo[2,1-b][1,3,4]thiadiazoles: search for anticancer agents” (2012)

Key:
Format in all cases: functional
ACHN = test: Cytotoxicity against human ACHN cells assessed as cell growth at 10^-5 M after 48 hrs by SRB assay; conditions: read-out: Activity
How it was run: (§1)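 NCI-60 screen: lines kept in RPMI 1640 with 5% FBS, seeded at 5000–40,000 cells/well by doubling time, preincubated 24 h at 37 °C in 5% CO2. Time-zero plates TCA-fixed at drug addition. DMSO stocks diluted in medium, 48 h exposure. Fixation in cold TCA (final 10% adherent, 16% suspension), 0.4% SRB stain, solubilised in 10 mM Tris base, A515. Percent growth computed against control and time-zero.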

COLO [1] = test: Cytotoxicity against human COLO […] cells assessed as cell growth at 10^-4 M after 48 hrs by SRB assay; conditions: read-out: Activity; how it was run: as §1
SF-268 = test: Cytotoxicity against human SF268 cells assessed as cell growth at 10^-7 M after 48 hrs by SRB assay; conditions: SF-268, 48 h, read-out: Activity
SF-295 = test: Cytotoxicity against human SF295 cells assessed as cell growth at 10^-8 M after 48 hrs by SRB assay; conditions: SF-295, 48 h, read-out: Activity
COLO [2] = test: Growth inhibition of human COLO […] cells after 48 hrs by SRB assay
How it was run: (§2)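 Same 48 h NCI-60 five-dose SRB protocol. Adherent lines were fixed with cold TCA at 10% final; suspension lines such as CCRF-CEM were fixed with 16% final TCA. Stain was 0.4% SRB in 1% acetic acid for 10 min, solubilized in 10 mM Tris base and read at 515 nm. GI50 came from log concentration–growth curves, solving [(Ti−Tz)/(C−Tz)]×100 = 50.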

SR = test: Cytotoxicity against human SR cells assessed as cell growth at 10^-7 M after 48 hrs by SRB assay; conditions: read-out: Activity
CCRF-CEM = test: Growth inhibition of human CCRF-CEM cells after 48 hrs by SRB assay; conditions: for CC50: read-out: LC50 (the source's name); how it was run: as §2
HCC 2998 [3] = test: Cytotoxicity against human HCC2998 cells assessed as cell growth at 10^-6 M after 48 hrs by SRB assay; conditions: HCC 2998, 48 h, read-out: Activity
How it was run: (§3)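 NCI-60 five-dose screen. Cells were grown in RPMI 1640 with 5% FBS and seeded at 5000–40,000 cells/well according to doubling time. They were pre-incubated 24 h at 37 °C in 5% CO₂, and time-zero (Tz) plates were TCA-fixed at drug addition. Five 10-fold dilutions of DMSO stock were applied for 48 h. Read-out was SRB staining, 515 nm absorbance, with percent growth calculated versus Tz and untreated control.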

TK-10 [4] = test: Cytotoxicity against human TK10 cells assessed as cell growth at 10^-4 M after 48 hrs by SRB assay; conditions: TK-10, 48 h, read-out: Activity
HT-29 = test: Cytotoxicity against human HT-29 cells assessed as cell growth at 10^-5 M after 48 hrs by SRB assay; conditions: HT-29, 48 h, read-out: Activity; how it was run: as §3
T47D = test: Cytotoxicity against human T47D cells assessed as cell growth at 10^-5 M after 48 hrs by SRB assay; conditions: read-out: Activity
SNB-75 = test: Cytotoxicity against human SNB75 cells assessed as cell growth at 10^-8 M after 48 hrs by SRB assay; conditions: SNB-75, 48 h, read-out: Activity
A549 [5] = test: Cytotoxicity against human A549 cells assessed as cell growth at 10^-7 M after 48 hrs by SRB assay; conditions: A549, 48 h, read-out: Activity; how it was run: as §1
LOX IMVI [6] = test: Cytotoxicity against human LOXIMVI cells assessed as cell growth at 10^-7 M after 48 hrs by SRB assay; conditions: read-out: Activity
[7] = Cytotoxicity against human […] cells assessed as cell growth at 10^-7 M after 48 hrs by SRB assay; conditions: 48 h, read-out: Activity
NCI-H226 = test: Cytotoxicity against human NCI-H226 cells assessed as cell growth at 10^-6 M after 48 hrs by SRB assay; conditions: NCI-H226, 48 h, read-out: Activity
HL-60 [8] = test: Cytotoxicity against human HL60 cells assessed as cell growth at 10^-8 M after 48 hrs by SRB assay; conditions: HL-60, 48 h, read-out: Activity; how it was run: as §3
TK-10 [9] = test: Cytotoxicity against human TK10 cells assessed as cell growth at 10^-5 M after 48 hrs by SRB assay; conditions: TK-10, 48 h, read-out: Activity
LOX IMVI [10] = test: Cytotoxicity against human LOXIMVI cells assessed as cell growth at 10^-4 M after 48 hrs by SRB assay; conditions: read-out: Activity
MOLT-4 = test: Cytotoxicity against human MOLT4 cells assessed as cell growth at 10^-5 M after 48 hrs by SRB assay; conditions: MOLT-4, 48 h, read-out: Activity
U-251 = test: Cytotoxicity against human U251 cells assessed as cell growth at 10^-7 M after 48 hrs by SRB assay; conditions: U-251, 48 h, read-out: Activity
RXF 393 = test: Growth inhibition of human RXF393 cells after 48 hrs by SRB assay; conditions: RXF 393, 48 h
How it was run: (§4)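 Adherent NCI-60 lines grown in RPMI 1640 with 5% FBS, seeded at 5000–40,000 cells/well, and preincubated 24 h at 37 °C, 5% CO2. Compound, stocked in DMSO, given either once at 10^-5 M or at five 10-fold dilutions for 48 h. Cells fixed with cold TCA (final 10%), stained with 0.4% SRB, and read at 515 nm. GI50 taken as 50% reduction in net protein increase versus time-zero and control plates.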

A549 [11] = test: Growth inhibition of human A549 cells after 48 hrs by SRB assay; conditions: A549, 48 h; for CC50: read-out: LC50 (the source's name); how it was run: as §2
OVCAR-5 = test: Cytotoxicity against human OVCAR5 cells assessed as cell growth at 10^-6 M after 48 hrs by SRB assay; conditions: OVCAR-5, 48 h, read-out: Activity
NCI-H322M = test: Growth inhibition of human NCI-H322M cells after 48 hrs by SRB assay; conditions: for CC50: read-out: LC50 (the source's name); how it was run: as §4
[12] = Cytotoxicity against human NCI-ADR-RES cells assessed as cell growth at 10^-7 M after 48 hrs by SRB assay; conditions: read-out: Activity
HCC 2998 [13] = test: Cytotoxicity against human HCC2998 cells assessed as cell growth at 10^-4 M after 48 hrs by SRB assay; conditions: HCC 2998, 48 h, read-out: Activity; how it was run: as §1
DU-145 = test: Cytotoxicity against human DU145 cells assessed as cell growth at 10^-5 M after 48 hrs by SRB assay; conditions: DU-145, 48 h, read-out: Activity; how it was run: as §1
NCI-H460 = test: Cytotoxicity against human NCI-H460 cells assessed as cell growth at 10^-7 M after 48 hrs by SRB assay; conditions: NCI-H460, 48 h, read-out: Activity
HL-60 [14] = test: Cytotoxicity against human HL60 cells assessed as cell growth at 10^-4 M after 48 hrs by SRB assay; conditions: HL-60, 48 h, read-out: Activity; how it was run: as §3

| SMILES | growth at 10 µM (ACHN) | growth at 100 µM (COLO [1]) | growth at 0.1 µM (SF-268) | growth at 0.01 µM (SF-295) | GI50 (COLO [2]) | LC50 (COLO [2]) | TGI (COLO [2]) | growth at 0.1 µM (SR) | GI50 (CCRF-CEM) | TGI (CCRF-CEM) | CC50 (CCRF-CEM) | growth at 1 µM (HCC 2998 [3]) | growth at 100 µM (TK-10 [4]) | growth at 10 µM (HT-29) | growth at 10 µM (T47D) | growth at 0.01 µM (SNB-75) | growth at 0.1 µM (A549 [5]) | growth at 0.1 µM (LOX IMVI [6]) | growth at 0.1 µM [7] | growth at 1 µM (NCI-H226) | further results |
| --- | --- | --- | --- | --- | --- | --- | --- | --- | --- | --- | --- | --- | --- | --- | --- | --- | --- | --- | --- | --- | --- |
| COc1ccc(-c2nn3cc(-c4ccc(O)cc4O)nc3s2)cc1 | 9% | -27% | 96% | 95% | 5.82 µM | > 100 µM | 36.8 µM | 85% | 5.08 µM | > 100 µM | > 100 µM | 78% | -21% | 9% | -29% | 69% | 99% | 94% | 95% | 61% | growth at 0.01 µM (HL-60 [8]): 96%; growth at 10 µM (TK-10 [9]): 7%; growth at 100 µM (LOX IMVI [10]): -4%; growth at 10 µM (MOLT-4): 20%; growth at 0.1 µM (U-251): 92%; GI50 (RXF 393): 1.09 µM; LC50 (RXF 393): 5.74 µM; TGI (RXF 393): 2.5 µM; GI50 (A549 [11]): 2.69 µM; TGI (A549 [11]): > 100 µM; CC50 (A549 [11]): > 100 µM; growth at 1 µM (OVCAR-5): 84%; GI50 (NCI-H322M): 3.23 µM; TGI (NCI-H322M): > 100 µM; CC50 (NCI-H322M): > 100 µM; growth at 0.1 µM [12]: 99%; growth at 100 µM (HCC 2998 [13]): -3%; growth at 10 µM (DU-145): 27%; growth at 0.1 µM (NCI-H460): 101%; growth at 100 µM (HL-60 [14]): -25% |
| COc1ccc(-c2nn3cc(-c4cccc(N)c4)nc3s2)cc1 | 27% | -56% | 101% | 95% | 7.08 µM | 86 µM | 26.7 µM | 102% | 1.77 µM | > 100 µM | > 100 µM | 84% | -30% | 27% | 7% | 70% | 106% | 92% | 83% | 58% | growth at 0.01 µM (HL-60 [8]): 103%; growth at 10 µM (TK-10 [9]): 41%; growth at 100 µM (LOX IMVI [10]): -29%; growth at 10 µM (MOLT-4): 21%; growth at 0.1 µM (U-251): 106%; GI50 (RXF 393): 1.38 µM; LC50 (RXF 393): 20.9 µM; TGI (RXF 393): 4.66 µM; GI50 (A549 [11]): 5.84 µM; TGI (A549 [11]): 27.5 µM; CC50 (A549 [11]): > 100 µM; growth at 1 µM (OVCAR-5): 90%; GI50 (NCI-H322M): 7.15 µM; TGI (NCI-H322M): 87.2 µM; CC50 (NCI-H322M): > 100 µM; growth at 0.1 µM [12]: 96%; growth at 100 µM (HCC 2998 [13]): 6%; growth at 10 µM (DU-145): 41%; growth at 0.1 µM (NCI-H460): 92%; growth at 100 µM (HL-60 [14]): -14% |
